We go through two compounds from ChEMBL document CHEMBL1133513, “Synthesis and biological activity of novel 5-fluoro-2'-deoxyuridine phosphoramidate prodrugs” (J Med Chem, 2000).

Holding throughout (type): functional, cell-based
Test [1] relates to L1210. The experiment in a line: Growth inhibition in L1210 mouse Leukemia cells for a treatment time of 48 hr. The following applies: L1210, 48 h. An outline of the steps: (§1)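 L1210 cells in exponential growth, 3–6 × 10^4/mL in Fischer's medium with 10% horse serum, 1% glutamine, 1% antibiotic–antimycotic. Drug added from ethanol dilutions (50 μL per 10 mL), exposure 2, 8, 24 or 48 h. Cells then spun down, resuspended in drug-free medium, counted 48 h after treatment start. IC50 read from percent-of-control count versus concentration plots.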

Test [2] relates to L1210. Briefly: Growth inhibition in L1210 mouse Leukemia cells for a treatment time of 8 hr. The following applies: L1210, 8 h. An outline of the steps: as §1
In test [3] the test system is L1210. The experiment in a line: Growth inhibition in L1210 mouse Leukemia cells for a treatment time of 2 hr. The following applies: L1210, 2 h. An outline of the steps:
as §1

In test [4] the test system is L1210. Briefly: Growth inhibition in L1210 mouse Leukemia cells for a treatment time of 24 hr. The following applies: L1210, 24 h. An outline of the steps: as §1

In the test with L1210 [1], `O=c1[nH]cc(F)c(=O)[nH]1` [FLUOROURACIL] gave an IC50 of 0.125 µM.

Turning to `CN(CCBr)P(=O)(NCC1OC(n2cc(F)c(=O)[nH]c2=O)CC1O)OCc1ccc([N+](=O)[O-])o1` (stereo not given), the IC50 with L1210 [2] came out at 0.504 µM; in the test on L1210 [3], 1.1 µM; in the test on L1210 [1] it was 0.034 µM; in the test with L1210 [4] it was 0.108 µM.

Usually IC50 stands for the midpoint of a concentration-inhibition curve.
